Test results taken from ChEMBL document CHEMBL1138023, “Macrocyclic ketone analogues of halichondrin B” (Bioorg Med Chem Lett, 2004).

Key:
U-937 [1] = experiment: In vitro inhibitory concentration required to inhibit the growth of U937 cells was determined at 10 hr by mitotic block reversibility assay; assay type: functional; details: Homo sapiens, U-937, 10 h
Outline: (§1)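 Human histiocytic lymphoma U937 cells, read by flow cytometry. Scores whether a complete mitotic block is maintained 10 h after drug washout.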

DLD-1 = experiment: In vitro inhibitory concentration required to inhibit the growth of DLD-1 cells under continuous exposure conditions for 3-4 days; assay type: functional, cell-based; details: Homo sapiens
Outline: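 Human colon cancer DLD-1 cells grown under continuous drug exposure for 3–4 days. Growth inhibition measured and IC50 reported ± SEM, n = number of experiments.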

U-937 [2] = experiment: In vitro inhibitory concentration required to inhibit the growth of U937 cells was determined at 0 hr by mitotic block reversibility assay; assay type: functional; details: Homo sapiens, U-937, 0 h
[3] = In vitro reversibility ratio in U937 cells; assay type: functional, U-937; outline: as §1
P388 = experiment: Fold resistance calculated as the inhibition concentration ratio between retrovirally transformed murine P388/VMDRC.04 and parental P388 cells; assay type: functional
Outline: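 Readout of P-glycoprotein (PgP) susceptibility: IC50 in the retrovirally transformed P388/VMDRC.04 line divided by IC50 in parental P388 cells, giving fold resistance.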

SMILES	IC99 (U-937 [1]) [µM]	IC50 (DLD-1) [pM]	IC99 (U-937 [2]) [µM]	Reversibility ratio [3]	FR (P388)
C=C1C[C@@H]2CC[C@@]34C[C@@H]5O[C@@H]6C(O[C@H]7CC[C@H](CC(=O)C[C@@H]8[C@@H](OC)[C@@H](CC(=O)CO)O[C@H]8C[C@H]8O[C@@H](CC[C@@H]1O2)C[C@@H](C)C8=C)O[C@@H]7[C@@H]6O3)[C@H]5O4	0.03	1100	0.003	10	3.7
C=C1C[C@@H]2CC[C@@]34C[C@@H]5O[C@@H]6C(O[C@H]7CC[C@H](CC(=O)C[C@@H]8[C@@H](OC)[C@@H](C[C@H](O)COS(=O)(=O)c9ccc(C)cc9)O[C@H]8C[C@H]8O[C@@H](CC[C@@H]1O2)C[C@@H](C)C8=C)O[C@@H]7[C@@H]6O3)[C@H]5O4	0.03	2000	0.007	4	2.4
C=C1C[C@@H]2CC[C@@]34C[C@@H]5O[C@@H]6C(O[C@H]7CC[C@H](CC(=O)C[C@@H]8[C@@H](OC)[C@@H](C[C@H](O)CSc9ccc(OC)cc9)O[C@H]8C[C@H]8O[C@@H](CC[C@@H]1O2)C[C@@H](C)C8=C)O[C@@H]7[C@@H]6O3)[C@H]5O4	0.03	710	0.003	10	1.7
C=C1C[C@@H]2CC[C@@]34C[C@@H]5O[C@@H]6C(O[C@H]7CC[C@H](CC(=O)C[C@@H]8[C@@H](OC)[C@@H](C[C@H](O)COC(=O)Nc9ccc(OC)cc9)O[C@H]8C[C@H]8O[C@@H](CC[C@@H]1O2)C[C@@H](C)C8=C)O[C@@H]7[C@@H]6O3)[C@H]5O4	0.03	860	0.003	10	5.8
C=C1C[C@@H]2CC[C@@]34C[C@@H]5O[C@@H]6C(O[C@H]7CC[C@H](CC(=O)C[C@@H]8[C@@H](OC)[C@@H](C[C@H](O)CN9CCCCC9)O[C@H]8C[C@H]8O[C@@H](CC[C@@H]1O2)C[C@@H](C)C8=C)O[C@@H]7[C@@H]6O3)[C@H]5O4	0.01	470	0.001	10	17
C=C1C[C@@H]2CC[C@@]34C[C@@H]5O[C@@H]6C(O[C@H]7CC[C@H](CC(=O)C[C@@H]8[C@@H](OC)[C@@H](C[C@H](O)CO)O[C@H]8C[C@H]8O[C@@H](CC[C@@H]1O2)C[C@@H](C)C8=C)O[C@@H]7[C@@H]6O3)[C@H]5O4	0.038	1000	0.003	13	9.7
C=C1C[C@@H]2CC[C@@]34C[C@@H]5O[C@@H]6C(O[C@H]7CC[C@H](CC(=O)O[C@@H]8[C@@H](C)[C@@H]9O[C@@H]%10C[C@]%11(C[C@@H]%12O[C@]%13(C[C@H](C)[C@@H]%14O[C@H]([C@@H](O)C[C@@H](O)CO)C[C@@H]%14O%13)C[C@H](C)[C@@H]%12O%11)O[C@@H]%10C[C@@H]9O[C@H]8C[C@H]8O[C@@H](CC[C@@H]1O2)C[C@@H](C)C8=C)O[C@@H]7[C@@H]6O3)[C@H]5O4	0.025	740	0.008	3	2.8
C=C1C[C@@H]2CC[C@@]34C[C@@H]5O[C@@H]6C(O[C@H]7CC[C@H](CC(=O)C[C@@H]8[C@@H](OC)[C@@H](CCO)O[C@H]8C[C@H]8O[C@@H](CC[C@@H]1O2)C[C@@H](C)C8=C)O[C@@H]7[C@@H]6O3)[C@H]5O4	0.1	660	0.003	33	8.5
C=C1C[C@@H]2CC[C@@]34C[C@@H]5O[C@@H]6C(O[C@H]7CC[C@H](CC(=O)C[C@@H]8[C@@H](OC)[C@@H](C[C@H](O)CS(=O)(=O)c9ccc(Cl)cc9)O[C@H]8C[C@H]8O[C@@H](CC[C@@H]1O2)C[C@@H](C)C8=C)O[C@@H]7[C@@H]6O3)[C@H]5O4	0.03	660	0.003	10	3.2
C=C1C[C@@H]2CC[C@@]34C[C@@H]5O[C@@H]6C(O[C@H]7CC[C@H](CC(=O)O[C@@H]8[C@@H](OC)[C@@H](C[C@H](O)CO)O[C@H]8C[C@H]8O[C@@H](CC[C@@H]1O2)C[C@@H](C)C8=C)O[C@@H]7[C@@H]6O3)[C@H]5O4			0.002	8	
C=C1C[C@@H]2CC[C@@]34C[C@@H]5O[C@@H]6C(O[C@H]7CC[C@H](CC(=O)C[C@@H]8[C@@H](OC)[C@@H](C[C@H](O)CNC(=O)c9cc(OC)c(OC)c(OC)c9)O[C@H]8C[C@H]8O[C@@H](CC[C@@H]1O2)C[C@@H](C)C8=C)O[C@@H]7[C@@H]6O3)[C@H]5O4	0.01	720	0.002	5	20
C=C1C[C@@H]2CC[C@@]34C[C@@H]5O[C@@H]6C(O[C@H]7CC[C@H](CC(=O)C[C@@H]8[C@@H](OC)[C@@H](C[C@H](O)COS(C)(=O)=O)O[C@H]8C[C@H]8O[C@@H](CC[C@@H]1O2)C[C@@H](C)C8=C)O[C@@H]7[C@@H]6O3)[C@H]5O4	0.03	800	0.003	10	3
C=C1C[C@@H]2CC[C@@]34C[C@@H]5O[C@@H]6C(O[C@H]7CC[C@H](CC(=O)C[C@@H]8[C@@H](OC)[C@@H](C[C@H](O)CNC(=O)C(=O)c9ccccc9)O[C@H]8C[C@H]8O[C@@H](CC[C@@H]1O2)C[C@@H](C)C8=C)O[C@@H]7[C@@H]6O3)[C@H]5O4	0.01	870	0.003	3	3.6
C=C1C[C@@H]2CC[C@@]34C[C@@H]5O[C@@H]6C(O[C@H]7CC[C@H](CC(=O)C[C@@H]8[C@@H](OC)[C@@H](C[C@@H](O)CO)O[C@H]8C[C@H]8O[C@@H](CC[C@@H]1O2)C[C@@H](C)C8=C)O[C@@H]7[C@@H]6O3)[C@H]5O4	0.1	1900	0.003	33	13
C=C1C[C@@H]2CC[C@@]34C[C@@H]5O[C@@H]6C(O[C@H]7CC[C@H](CC(=O)C[C@@H]8[C@@H](OC)[C@@H](C[C@H](O)CNC(=O)c9ccc(Cl)cc9)O[C@H]8C[C@H]8O[C@@H](CC[C@@H]1O2)C[C@@H](C)C8=C)O[C@@H]7[C@@H]6O3)[C@H]5O4	0.02	690	0.003	7	5.9
C=C1C[C@@H]2CC[C@@]34C[C@@H]5O[C@@H]6C(O[C@H]7CC[C@H](CC(=O)O[C@@H]8[C@@H](C)[C@@H]9O[C@H](CO)[C@@H](O)C[C@@H]9O[C@H]8C[C@H]8O[C@@H](CC[C@@H]1O2)C[C@@H](C)C8=C)O[C@@H]7[C@@H]6O3)[C@H]5O4			0.009	24	
C=C1C[C@@H]2CC[C@@]34C[C@@H]5O[C@@H]6C(O[C@H]7CC[C@H](CC(=O)C[C@@H]8[C@@H](OC)[C@@H](C[C@H](O)CN(C)C)O[C@H]8C[C@H]8O[C@@H](CC[C@@H]1O2)C[C@@H](C)C8=C)O[C@@H]7[C@@H]6O3)[C@H]5O4	0.01	1200	0.001	10	22
C=C1C[C@@H]2CC[C@@]34C[C@@H]5O[C@@H]6C(O[C@H]7CC[C@H](CC(=O)C[C@@H]8[C@@H](OC)[C@@H](C[C@H](O)CN9CCOCC9)O[C@H]8C[C@H]8O[C@@H](CC[C@@H]1O2)C[C@@H](C)C8=C)O[C@@H]7[C@@H]6O3)[C@H]5O4	0.02	430	0.003	7	4.7
C=C1C[C@@H]2CC[C@@]34C[C@@H]5O[C@@H]6C(O[C@H]7CC[C@H](CC(=O)O[C@@H]8[C@@H](OC)[C@H](O)[C@H](CCO)O[C@H]8C[C@H]8O[C@@H](CC[C@@H]1O2)C[C@@H](C)C8=C)O[C@@H]7[C@@H]6O3)[C@H]5O4			0.01	30	
